Assay results from PubChem BioAssay.
Active and inactive are the calls of the source.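 Rule for the calls, unless noted: active = Her2 level under about 52% in both replicate screens, with viability over 70% of control (limit read from the data); inconclusive = Her2 under the limit in one screen only, or viability under 70%; inactive = Her2 level above the set limit.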

What was measured:
[1] = reducers of endogenous Her2 protein level, primary screen, SKBR3 breast tumor cells, AlphaScreen, ATP viability (AID 461); details: 18-24 h, measured here: SKBR3 viability, ATP luminescence, at 10 µM;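 for Her2 level: lower value means less Her2 protein in the cells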;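 for viability: percent of carrier control wells set as 100% viability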
[2] = molecular target: Receptor tyrosine-protein kinase erbB-2 (Homo sapiens) (UniProt P04626); test: as above; details: 18-24 h, at 10 µM, stronger effect = lower value
Sequence of Receptor tyrosine-protein kinase erbB-2 (Homo sapiens) (P04626 whole entry, looked up): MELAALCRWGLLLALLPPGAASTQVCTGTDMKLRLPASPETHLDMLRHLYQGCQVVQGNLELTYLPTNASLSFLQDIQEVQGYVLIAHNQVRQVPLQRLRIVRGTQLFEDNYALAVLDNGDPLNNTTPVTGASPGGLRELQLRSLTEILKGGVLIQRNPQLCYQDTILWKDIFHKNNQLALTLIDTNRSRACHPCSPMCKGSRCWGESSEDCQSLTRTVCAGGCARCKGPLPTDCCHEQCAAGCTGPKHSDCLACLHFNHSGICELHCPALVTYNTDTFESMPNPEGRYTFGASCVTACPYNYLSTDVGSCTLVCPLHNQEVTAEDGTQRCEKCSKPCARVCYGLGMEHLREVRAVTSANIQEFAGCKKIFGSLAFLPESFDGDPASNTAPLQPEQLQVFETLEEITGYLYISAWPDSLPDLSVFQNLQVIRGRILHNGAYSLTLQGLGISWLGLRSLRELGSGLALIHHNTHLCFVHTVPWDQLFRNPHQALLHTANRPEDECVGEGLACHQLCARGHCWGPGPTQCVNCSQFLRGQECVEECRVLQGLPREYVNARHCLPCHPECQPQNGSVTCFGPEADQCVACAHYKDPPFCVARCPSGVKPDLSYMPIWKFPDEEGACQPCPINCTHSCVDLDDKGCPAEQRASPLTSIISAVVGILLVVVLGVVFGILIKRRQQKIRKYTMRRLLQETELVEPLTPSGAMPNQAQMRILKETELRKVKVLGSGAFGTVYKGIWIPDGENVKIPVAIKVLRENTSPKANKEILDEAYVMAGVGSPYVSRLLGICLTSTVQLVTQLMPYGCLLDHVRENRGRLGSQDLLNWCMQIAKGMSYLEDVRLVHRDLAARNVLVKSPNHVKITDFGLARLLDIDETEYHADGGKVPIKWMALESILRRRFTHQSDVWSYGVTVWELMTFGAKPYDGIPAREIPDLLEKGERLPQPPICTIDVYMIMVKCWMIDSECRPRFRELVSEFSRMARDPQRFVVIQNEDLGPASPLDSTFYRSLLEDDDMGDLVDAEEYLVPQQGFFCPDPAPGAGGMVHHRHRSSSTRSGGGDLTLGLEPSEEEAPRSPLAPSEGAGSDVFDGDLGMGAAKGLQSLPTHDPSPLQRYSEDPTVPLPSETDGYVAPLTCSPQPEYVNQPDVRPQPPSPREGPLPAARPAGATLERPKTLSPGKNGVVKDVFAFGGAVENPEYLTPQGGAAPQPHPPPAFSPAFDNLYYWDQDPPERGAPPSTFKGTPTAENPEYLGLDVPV

[3] = SK-BR-3 cell growth inhibitors, pilot screen, 24 h, human (AID 572;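 active = viability at or below 10% of carrier control in both of two separate runs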;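 note: compound exposure lasted between 18 and 24 h rather than exactly 24 h; 100% = carrier-treated control wells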); details: SK-BR-3 viability, CellTiter-Glo luminescence, at 10 µM, stronger effect = lower value
[4] = HUVEC growth inhibition – cell-based, human, primary screen (AID 575;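 active = viability at or below 30% in both replicate assays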;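 note: 100% = median of untreated cell wells with 0.1% DMSO on each plate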); details: HUVEC proliferation, CellTiter-Glo luminescence, 72 h; at 10 µM; stronger effect = lower value
Method in brief: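 System: primary human umbilical vein endothelial cells; Quantity: 1250 endothelial cells in each well; Buffer or medium: supplemented EBM, 2% fetal bovine serum; Doses: one dose, 10 µM final, 0.1% DMSO; Incubation: 72 h compound incubation; Technique: ATP-based CellTiter-Glo luminescent read; Evaluation: percent of median DMSO-control luminescence; Controls: vehicle and MePR control wells.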

[5] = growth inhibitors of H69AR lung tumor, primary screen, human, duplicate replicates (AID 580;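 active = viability at or under a set limit in both replicates, limit being median viability minus 3 SD, cut at about 48% in these data, passing the limit was not always enough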;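 note: 100% = mean luminescence of untreated wells and 0% = no signal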); details: H69AR lung tumor cells viability, ATP luminescence, 72 h; at 10 µM; stronger effect = lower value
[6] = reversal of MRP1-mediated doxorubicin resistance, pilot screen, H69AR cells, doxorubicin co-treatment (AID 601;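 active = viability loss from added drug above about 55%, and viability with drug at most 40%, in both replicates, limit read from the data, passing the limit was not always enough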); details: CellTiter-Glo, 72 h, at 10 µM; for differential viability (reversal): stronger effect = higher value
[7] = 384-well plate pilot, post-Golgi transport modulator project, inhibition of yeast transport mutant growth (AID 636; in the data active = inhibition above about 31%); details: absorbance 615 nm, about 18 h, stronger effect = higher value
[8] = growth suppression of yeast trafficking mutant, preliminary HTS, modulators of trafficking downstream of Golgi apparatus project, 1536-format plate, OD 615 nm (AID 637; in the data active = inhibition above about 30%); details: yeast transport mutant growth, absorbance 615 nm, 18 h; stronger effect = higher value
[9] = H69AR cells + 2 uM doxorubicin, measured here: viability with 2 uM doxorubicin, stronger effect = lower value
[10] = H69AR cells, compound alone cytotoxicity

SMILES | viability [1] [%] | Her2 level [2] | viability [3] | viability [4] | viability [5] | differential viability (reversal) ([6]; H69AR cells + 2 uM doxorubicin) | viability [6, 9] [%] | viability [6, 10] [%] | inhibition [7] | inhibition [8]
COCCn1c(SCC(=O)N(C(C)C)C(C)C)nnc1-c1cc2ccccc2cc1O | 96 | 91.5% (inactive) | 96% (inactive) | 106% (inactive) | 88.3% (inactive) | 0.38% (inactive) | 88 | 88.3 | -1.3% (inactive) | -5.5% (inactive)
COc1ccc(Cl)cc1C(=O)n1nc(C)cc1C | 104 | 112% (inactive) | 104% (inactive) | 93% (inactive) | 94.6% (inactive) | 1.56% (inactive) | 93 | 94.6 | 2.43% (inactive) | 9.17% (inactive)
CC1(C)Cc2c(sc3ncnc(N)c23)CO1 | 116 | 92.5% (inactive) | 116% (inactive) | 96.6% (inactive) | 95.6% (inactive) | 8.37% (inactive) | 87.3 | 95.6 | -7.47% (inactive) | 1.48% (inactive)
COc1cc(Cn2c(C(=O)O)cc3sccc32)cc(OC)c1OC | 107 | 102% (inactive) | 107% (inactive) | 98.4% (inactive) | 94.1% (inactive) | 2.41% (inactive) | 91.7 | 94.1 | -1.97% (inactive) | 6.56% (inactive)
O=C(C1CCCO1)N1CCN(Cc2nc3ccccc3c(=O)[nH]2)CC1 (stereo not given) | 91.5 | 92% (inactive) | 91.5% (inactive) | 96.3% (inactive) | 94.9% (inactive) | -10% (inactive) | 105 | 94.9 | -7.16% (inactive) | 0.16% (inactive)
CC(C)(C)c1cc(C(=S)N2CCN(CCO)CC2)cc(C(C)(C)C)c1O | 123 | 86% (inactive) | 123% (inactive) | 94.7% (inactive) | 96.2% (inactive) | 17.4% (inactive) | 78.8 | 96.2 | -6.13% (inactive) | 2.42% (inactive)
CCCC(C(=O)NCc1ccco1)N(C(=O)CNS(=O)(=O)c1ccc(Cl)cc1)C1CCCC1 (stereo not given) | 122 | 91% (inactive) | 122% (inactive) | 74.1% (inactive) | 82.7% (inactive) | -4.13% (inactive) | 86.8 | 82.7 | -0.13% (inactive) | 3.55% (inactive)
COc1ccc(-c2nnc3ccc(SC(C(C)=O)C(C)=O)nn23)cc1OC | 90 | 86.5% (inactive) | 90% (inactive) | 87.8% (inactive) | 82.9% (inactive) | 4.92% (inactive) | 78 | 82.9 | -6.62% (inactive) | 6.17% (inactive)
CCOCCCn1c(=S)[nH]c2cc3c(cc2c1=O)OCO3 | 99 | 102% (inactive) | 99% (inactive) | 96.3% (inactive) | 97.6% (inactive) | 4.13% (inactive) | 93.4 | 97.6 | -3.38% (inactive) | -2.79% (inactive)
O=C(O)CCC(=O)c1c[nH]c2ccccc12 | 88 | 114% (inactive) | 88% (inactive) | 88.4% (inactive) | 95.6% (inactive) | -5.4% (inactive) | 101 | 95.6 | 1.47% (inactive) | -4.76% (inactive)
COC(=O)c1oc2ccc(Br)cc2c1NC(=O)CN1CCN(C)CC1 | 92.5 | 100% (inactive) | 92.5% (inactive) | 101% (inactive) | 96.6% (inactive) | 16.2% (inactive) | 80.3 | 96.6 | 1.18% (inactive) | 0.55% (inactive)
NCc1cccc(-n2cccn2)c1 | 110 | 103% (inactive) | 110% (inactive) | 93.2% (inactive) | 82.6% (inactive) | -10.1% (inactive) | 92.8 | 82.6 | -3.64% (inactive) | -2.7% (inactive)
CCCn1c(SCC(=O)N2CCN(c3ccccc3)CC2)nc2ccccc2c1=O | 117 | 90.5% (inactive) | 117% (inactive) | 70.7% (inactive) | 83.8% (inactive) | 0.045% (inactive) | 83.8 | 83.8 | 8.38% (inactive) | 32.7% (active)
Cc1ccc(F)cc1NC(=O)Cc1nn(C)c(=O)c2ccccc12 | 96.5 | 74.5% (inactive) | 96.5% (inactive) | 74.1% (inactive) | 93.4% (inactive) | 15.8% (inactive) | 77.6 | 93.4 | -0.66% (inactive) | -0.16% (inactive)
COc1cc(NC2=CC(=O)CC(C)(C)C2)cc(OC)c1 | 77 | 133% (inactive) | 77% (inactive) | 85.5% (inactive) | 96.8% (inactive) | 6.11% (inactive) | 90.6 | 96.8 | 0.26% (inactive) | -7.17% (inactive)
O=C(CSc1nnnn1-c1ccccc1)c1cc2ccccc2oc1=O | 95.5 | 102% (inactive) | 95.5% (inactive) | 86.5% (inactive) | 74.2% (inactive) | -4.18% (inactive) | 78.3 | 74.2 | -6.62% (inactive) | -6.83% (inactive)

SMILES | viability [1] [%] | Her2 level [2] | viability [3] | viability [4] | viability [5] | differential viability (reversal) ([6]; H69AR cells + 2 uM doxorubicin) | viability [6, 9] [%] | viability [6, 10] [%] | inhibition [7] | inhibition [8]
CCOC(=O)c1c(C)[nH]c(C(=O)COC(=O)C2CC2C)c1C (stereo not given) | 117 | 116% (inactive) | 117% (inactive) | 99.4% (inactive) | 102% (inactive) | 15.7% (inactive) | 85.8 | 102 | -4.93% (inactive) | 0.48% (inactive)
Cc1cc(NC(=O)Cn2cnc3c(cnn3C(C)(C)C)c2=O)no1 | 91.5 | 100% (inactive) | 91.5% (inactive) | 102% (inactive) | 91.9% (inactive) | 2.12% (inactive) | 89.8 | 91.9 | 0.66% (inactive) | -5.16% (inactive)
O=C(C(c1ccccc1)c1ccccc1)N1CCN(Cc2ccccn2)CC1 | 81 | 112% (inactive) | 81% (inactive) | 84.7% (inactive) | 93.4% (inactive) | -0.39% (inactive) | 93.8 | 93.4 | -1.03% (inactive) | -5.83% (inactive)
CCOCCCNC(=O)CS(=O)(=O)Cc1nc(-c2cccc(OC)c2)oc1C | 128 | 92% (inactive) | 128% (inactive) | 88.4% (inactive) | 84% (inactive) | -3.73% (inactive) | 87.8 | 84 | -4.81% (inactive) | 5.24% (inactive)
CCn1ncc(C2=NOC(C(=O)NCc3ccccc3)C2)c1C (stereo not given) | 91 | 82.5% (inactive) | 91% (inactive) | 43.2% (inactive) | 27.5% (active) | -33% (inactive) | 60.4 | 27.5 | -6.18% (inactive) | -1.9% (inactive)
COc1cc(C)c(N)cc1C(C)C | 103 | 91% (inactive) | 103% (inactive) | 89.2% (inactive) | 94.1% (inactive) | 1.33% (inactive) | 92.8 | 94.1 | -2.93% (inactive) | -0.82% (inactive)
CCSc1nnc(NC(=O)CSc2nnc(Cc3cccn3C)n2-c2ccc(C)cc2)s1 | 95.5 | 108% (inactive) | 95.5% (inactive) | 78.4% (inactive) | 88.8% (inactive) | -7.38% (inactive) | 96.1 | 88.8 | -1.56% (inactive) | -5.24% (inactive)
COC(=O)C1=C(C)NC(=O)C1(Nc1ccc(Cl)cn1)C(F)(F)F (stereo not given) | 90.5 | 83.5% (inactive) | 90.5% (inactive) | 103% (inactive) | 96.5% (inactive) | -1.2% (inactive) | 97.7 | 96.5 | -3.59% (inactive) | -5.17% (inactive)
COCCCNC(=O)C1CCCN(C(=O)Nc2ccc(OC)cc2)C1 (stereo not given) | 98 | 89% (inactive) | 98% (inactive) | 100% (inactive) | 90.4% (inactive) | 6.8% (inactive) | 83.6 | 90.4 | -7.03% (inactive) | 1.83% (inactive)
O=C(CSc1nc2ccccc2s1)N1CCN(C(=O)c2ccco2)CC1 | 86.5 | 97% (inactive) | 86.5% (inactive) | 79.8% (inactive) | 104% (inactive) | 9.76% (inactive) | 94.6 | 104 | -3.82% (inactive) | -5.17% (inactive)
CC1(C)COCN1S(=O)(=O)c1ccc(C(=O)Nc2nnc(-c3ccc(Cl)s3)o2)cc1 | 70.5 | 97% (inactive) | 70.5% (inactive) | 4.41% (active) | 15% (active) | -18.8% (inactive) | 33.8 | 15 | -5.21% (inactive) | -1.43% (inactive)
O=C1NC(c2cccs2)Nc2ccccc21 (stereo not given) | 107 | 86.5% (inactive) | 107% (inactive) | 111% (inactive) | 86.7% (inactive) | -4.77% (inactive) | 91.4 | 86.7 | -8.03% (inactive) | -9.52% (inactive)
CCOc1ccc(-n2c(C)nc3c(cnn3-c3ccc(Cl)cc3)c2=O)cc1 | 95 | 99.5% (inactive) | 95% (inactive) | 80.3% (inactive) | 80.7% (inactive) | -6.13% (inactive) | 86.8 | 80.7 | -0.39% (inactive) | -3.06% (inactive)
CC(C)C(OC(=O)c1ccco1)C(=O)NCc1ccccc1 (stereo not given) | 91.5 | 97% (inactive) | 91.5% (inactive) | 92.5% (inactive) | 99.1% (inactive) | 8.63% (inactive) | 90.4 | 99.1 | 0% (inactive) | -4.6% (inactive)
CCOC(=O)c1nnn(CC(=O)Nc2cccc(F)c2)c1C(=O)OCC | 112 | 95% (inactive) | 112% (inactive) | 100% (inactive) | 96.2% (inactive) | 3.89% (inactive) | 92.4 | 96.2 | -1.04% (inactive) | -6.35% (inactive)
